Assay outcomes deposited in PubChem by several laboratories.
Calb FLC: C. albicans growth modulation with fluconazole. C. albicans CaCi-2 (fluconazole-resistant clinical isolate) + fluconazole, Alamar Blue growth, 48 h. growth inhibition, % (no concentration beside the values). AID 1979. actives 0.57% (n = 300,000);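 active = growth inhibition above about 58% in most replicates, limit read from the data, passing the limit was not always enough; inconclusive = exactly half the replicates above a set limit; inactive = most replicates below a set limit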;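 also: all wells also contain fluconazole at 8 µg/ml as a sub-toxic cotreatment; 0% = median of DMSO wells and 100% = median of geldanamycin control wells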
SKKanGAS inh: blocks kanamycin growth of S. pyogenes SKKanGAS strain; BacTiter-Glo, 6 h; inhibition, % at 7.5 µM; actives 1.3% (n = 300,000); AID 1662;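 active = mean replicate score, as percent of positive control median, at least 50; inconclusive = mean below 50 but one replicate at or above 50; inactive = mean and every replicate below 50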;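 also: strain carries kanamycin resistance gene driven by streptokinase promoter and grows in 40 µg/ml kanamycin; loss of luminescence reflects streptokinase promoter inhibition or plain growth inhibition; 0% = median of DMSO wells and 100% = positive control at its reference dose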
Beta apoptosis: beta cell apoptosis inhibition; INS-1E cytokine-induced death, ATP luminescence, 48 h; percent of positive-control rescue, neutral wells zero; protection from apoptosis, % (concentration not given with the values); actives 0.8% (n = 300,000);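 active = Every replicate reaches about 75%, or at least half do and their mean reaches it too, limit read from the data; inconclusive = At least half of replicates reach the limit but their mean does not; inactive = Under half of replicates reach the limit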;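 also: 0% = cytokine-treated negative control wells and 100% = positive control rescue; higher means more ATP so stronger rescue from cytokine killing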
T cruzi inh: blocks replication of Trypanosoma cruzi | AID 1885 | inhibition, % (test concentration not listed) | actives 1.4% (n = 300,000) | T. cruzi beta-gal in NIH3T3, luminescence, 90 h;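 active = mean inhibition across valid replicates above about 55%, limit read from the data; inconclusive = mean below that limit but half or more replicates reach it; inactive = mean below it, under half of replicates reach it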;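 also: signal also drops with host cell toxicity which is not excluded here; 0% = plate median of DMSO wells and 100% = zero luminescence signal; higher percent means less beta-gal luminescence so fewer parasites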
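assay system = mouse NIH/3T3 fibroblasts infected with β-gal-expressing T. cruzi Tulahuen C4 | input = 5,000 NIH/3T3 host cells per well | buffer or medium = DMEM plus 2% FBS | timing = 3 h host attachment, then at least 90 h co-culture | measured by = GalScreen luminescence, 60 min | evaluation = luminescence reflecting intracellular parasite burden, expressed as percent inhibition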
CSC inhib: cancer stem cell inhibition | cancer stem cell-like cells viability, luminescence | inhibition, % at 7.5 µM | actives 1.1% (n = 300,000) | AID 2717; in the data active = inhibition above about 75%; inconclusive = no clear call, values can overlap the other calls; tested in HMLE shEcad cells
Mdm2 MdmX PPI: human Mdm2/MdmX binding inhibition | O15151+Q00987 | SaOS-2 split-luciferase Mdm2/MdmX complementation, luminescence | inhibition, % at 8 µM | actives 3% (n = 330,000) | AID 485346;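 active = inhibition of at least 50% at 8 µM in the primary screen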
Target sequence (O15151 whole entry, looked up): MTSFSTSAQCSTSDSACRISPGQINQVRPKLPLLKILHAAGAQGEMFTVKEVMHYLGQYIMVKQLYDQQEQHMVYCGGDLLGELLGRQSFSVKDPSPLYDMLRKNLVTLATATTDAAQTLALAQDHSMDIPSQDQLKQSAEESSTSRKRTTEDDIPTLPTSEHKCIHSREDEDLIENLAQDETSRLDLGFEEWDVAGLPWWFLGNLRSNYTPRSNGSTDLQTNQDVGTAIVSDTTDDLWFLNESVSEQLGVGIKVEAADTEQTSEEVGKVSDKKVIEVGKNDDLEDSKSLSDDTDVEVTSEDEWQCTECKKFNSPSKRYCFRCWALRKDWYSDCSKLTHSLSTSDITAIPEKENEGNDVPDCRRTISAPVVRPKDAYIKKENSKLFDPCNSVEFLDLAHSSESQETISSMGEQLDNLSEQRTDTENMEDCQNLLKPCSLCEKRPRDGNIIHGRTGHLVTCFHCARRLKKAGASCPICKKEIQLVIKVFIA
Target sequence (Q00987 whole entry, looked up): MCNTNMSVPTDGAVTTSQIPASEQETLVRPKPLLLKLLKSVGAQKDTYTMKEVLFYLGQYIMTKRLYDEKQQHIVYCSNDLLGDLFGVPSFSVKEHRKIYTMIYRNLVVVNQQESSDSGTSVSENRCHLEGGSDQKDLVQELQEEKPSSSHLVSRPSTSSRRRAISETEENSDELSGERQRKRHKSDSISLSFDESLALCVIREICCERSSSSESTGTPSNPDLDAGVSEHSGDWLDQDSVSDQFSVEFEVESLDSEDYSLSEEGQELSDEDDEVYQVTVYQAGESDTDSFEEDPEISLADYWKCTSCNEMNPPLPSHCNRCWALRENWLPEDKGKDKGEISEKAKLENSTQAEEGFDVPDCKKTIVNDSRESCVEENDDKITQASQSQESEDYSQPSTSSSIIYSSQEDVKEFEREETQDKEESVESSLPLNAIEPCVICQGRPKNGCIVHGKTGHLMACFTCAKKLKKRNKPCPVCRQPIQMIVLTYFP
An asterisk follows results filed as active; ? = inconclusive; nt = no result shown. The list is not random: actives were taken first. Their share in the collection is about 5.7%.

SMILES | Calb FLC | SKKanGAS inh | Beta apoptosis | T cruzi inh | CSC inhib | Mdm2 MdmX PPI
COc1ccc(-c2nn(CCC#N)cc2C(=O)NCc2ccccc2)cc1[N+](=O)[O-] | -1.7 | 3.8 | -9.8 | -7.1 | -17.0 | 0.3
CN(C)[C@@H]1C(=O)C(C(N)=O)=C(O)[C@@]2(O)C(=O)C3=C(O)c4c(O)cccc4[C@@](C)(O)C3[C@H](O)C12 (some centres not stated) | -16.0 | 106.4* | -0.7 | -17.2 | -11.0 | 15.6
C[n+]1c(-c2ccccc2)cc(-c2ccc(Cl)cc2)cc1-c1ccccc1 | 97.0* | -1.7 | 38.5 | 51.1 | 4.0 | 23.1
O=c1[nH]sc2cc(F)ccc12 | 6.3 | 25.7 | nt | 86.9* | nt | nt
CC(C)Nc1ccc(Nc2ccccc2)cc1 | -19.1 | 9.3 | 112.7* | 56.1* | 3.5 | 26.9
COC(=O)c1ccccc1OP(=O)(c1cccc([N+](=O)[O-])c1)c1cccc([N+](=O)[O-])c1 | -5.9 | 2.2 | -3.5 | -12.7 | -6.1 | 14.3
COC(=O)C1=C(c2ccc(OCc3ccccc3)cc2)C[C@@H]2CC[C@H]1N2C(=O)NCc1cccc(C(F)(F)F)c1 | nt | nt | -3.9 | nt | 31.3 | 11.7
c1ccc2c(CN3CCCCCC3)c[nH]c2c1 | -0.6 | -8.7 | 99.8* | 48.5 | -12.5 | 22.6
CCC1C(c2ccccc2)NC(c2ccccc2)CC1(O)c1ccc(F)cc1 (configuration not stated) | 34.2 | 8.9 | 24.7 | 15.2 | 26.9 | 28.8
O=c1c(C=NCc2cccs2)c(O)n(C2CCCCC2)c(=O)n1C1CCCCC1 | -3.6 | 14.4 | 0.7 | 43.2 | 46.3 | 26.6
CCN(CC)C(=O)COc1cc(C)cc2oc(=O)c3c(c12)CCCC3 | -1.0 | -0.2 | nt | 16.3 | nt | 15.2
O=[N+]([O-])c1cc(Cl)c(O)c(-[n+]2c(-c3ccccc3)cc(-c3ccccc3)cc2-c2ccccc2)c1 | -2.0 | 3.6 | 14.1 | 23.6 | -3.5 | 13.6
O=C(NC1CONC1=O)OCC(Cl)(Cl)Cl (configuration not stated) | -4.1 | 4.8 | 41.4 | -0.8 | 76.9* | 13.5
c1ccc2c(CN3CCOCC3)c[nH]c2c1 | -6.7 | -2.9 | nt | 1.5 | -8.5 | 19.1
O=c1[nH]c(=O)n(Cc2ccc(F)cc2)c(O)c1/C=N/Nc1ccccc1 | -26.9 | 11.3 | 3.2 | 26.0 | 78.8* | 22.4
COCCNC(=O)c1c(NC(=O)c2ccco2)n(Cc2ccccc2)c2nc3ccccc3nc12 | ? | 68.0* | -20.2 | 14.7 | -3.4 | 20.4
CCC(=O)N1N=C(c2c(O)n(CCc3ccccc3)c(=O)[nH]c2=O)CC1c1ccc(OC)c(OC)c1 (configuration not stated) | 2.2 | 100.2* | -2.3 | 5.0 | 2.5 | 21.7
COc1cccc(CCNCc2cccc(C(F)(F)F)c2)c1 | -2.1 | 2.0 | 3.4 | 64.1* | -11.0 | -26.4
CCCCNC(=S)N1CCn2cccc2C1c1cccnc1 (configuration not stated) | 9.5 | -4.3 | -3.1 | 64.6* | 8.7 | 0.3
COc1cc(OC)c(OC)cc1CNCCc1cccc(F)c1 | -0.8 | 0.2 | -5.5 | 34.8 | -6.9 | -24.6
O=C(Nc1ccc(C(F)(F)F)cc1)c1cccn(Cc2ccc3c(c2)OC(F)(F)O3)c1=O | 28.6 | 12.7 | -2.1 | 8.1 | 90.1* | 21.6
CCOc1ccc(CNCCc2ccc3c(c2)OCO3)cc1 | -16.3 | -5.9 | -7.2 | 67.3* | 26.3 | 16.9
Clc1ccc(C(Cn2ccnc2)OCc2csc3c(Cl)cccc23)c(Cl)c1 (configuration not stated) | nt | nt | 86.5* | nt | 106.9* | 32.0
CCCCC(=O)N/N=C/c1c(O)n(C2CC2)c(=S)[nH]c1=O | -9.1 | 7.3 | -4.9 | -12.7 | 2.5 | -10.3
CCC(C)n1c(O)c(/C=N/NC(=O)c2ccncc2)c(=O)[nH]c1=S (configuration not stated) | -18.5 | 91.0* | -2.5 | 8.6 | 17.0 | 2.7
SMILES | Calb FLC | SKKanGAS inh | Beta apoptosis | T cruzi inh | CSC inhib | Mdm2 MdmX PPI
O=c1[nH]c(O)c(C=Nc2ccc(Cl)c(C(F)(F)F)c2)c(=O)[nH]1 | -3.5 | -0.2 | nt | -4.3 | nt | 5.1
N=C(N)c1c(O)n(C2CCCCC2)c(=O)n(C2CCCCC2)c1=O | -5.5 | 13.3 | 56.9 | nt | 101.7* | 39.3
CCCCn1c(O)c(C(CC)=NCCCN(C)C)c(=O)[nH]c1=O | -14.3 | -3.5 | -1.6 | 56.9* | -9.1 | 3.3
O=C(N/N=C/c1c(O)n(CCc2ccccc2)c(=O)[nH]c1=O)c1ccccc1 | 6.2 | 54.9* | -1.1 | -4.7 | 3.3 | -12.3
CCc1ccc(CN2CCN(Cc3ccc(SC)cc3)CC2)cc1 | -15.2 | 5.6 | -0.5 | 70.2* | 49.6 | 23.1
CCC(C)n1c(O)c(/C=N/Nc2ccccc2)c(=O)[nH]c1=S (configuration not stated) | 8.7 | ? | 1.9 | -5.2 | 82.5* | 7.3
FC(F)(F)c1ccccc1CCN1CCNCC1 | 5.7 | 2.2 | -5.8 | 2.2 | 5.8 | 6.8
O=C(c1cccn2c(=O)c3cc(Cl)ccc3nc12)N1CCC2(CC1)OCCO2 | 19.4 | -0.5 | 1.8 | 3.2 | -1.9 | 1.6
CCCCC(CC)CNCC(O)c1ccccc1 (configuration not stated) | -1.8 | -6.4 | 5.2 | 77.7* | 0.5 | -1.3
O=C(N/N=C/c1c(O)n(C2CCCCC2)c(=S)[nH]c1=O)c1ccccc1 | nt | 80.3* | 19.6 | -4.4 | 8.2 | 32.9
COCCCn1c(N)c(C(=O)Nc2ccccc2)c2nc3ccccc3nc21 | -3.0 | 49.7* | -0.7 | 34.9 | 32.9 | 47.9
CCCN1CCC[C@@H](c2cccc(O)c2)C1 | nt | nt | -2.1 | nt | -15.6 | -29.9
O=c1[nH]c(CN2CC=C(c3ccccc3)CC2)nc2scc(-c3ccccc3)c12 | -10.6 | 64.2* | -7.3 | -16.0 | 80.9* | 8.0
COc1ccc(OC)c(N=Cc2c(O)n(Cc3ccccc3)c(=S)[nH]c2=O)c1 | 0.5 | 50.7* | -3.1 | -3.3 | -2.2 | 3.2
O=C(N/N=C/c1c(O)n(C2CCCCC2)c(=S)[nH]c1=O)c1ccccc1O | nt | 55.5* | 1.6 | -19.6 | 23.6 | 17.6
CCN(CC)c1ccc(CNCCc2ccc(F)cc2)cc1 | -19.7 | -5.0 | 11.7 | 52.5 | 51.9 | 36.6
CC(Cc1ccccc1)N1Cc2ccccc2C1 (configuration not stated) | -1.4 | -6.2 | 1.3 | 8.9 | -6.4 | 8.4
CC(C)c1ccc(-n2c(O)c(/C=N/NC(=O)c3ccccc3O)c(=O)[nH]c2=S)cc1 | -6.8 | 70.4* | -6.5 | 5.4 | -4.0 | -4.3
O=c1[nH]c(=S)n(C2CC2)c(O)c1/C=N/Nc1ccccc1 | -21.1 | 5.7 | -4.5 | 8.8 | -2.4 | 16.3
